Usually inhibition stands for the share of the control response that was lost under treatment. The term IC50 denotes the concentration needed to halve the response being measured.

The record followed here is ChEMBL document CHEMBL4339195, “Di-aryl Sulfonamide Motif Adds π-Stacking Bulk in Negative Allosteric Modulators of the NMDA Receptor” (ACS Med Chem Lett, 2019).

Assay [1] relates to Glutamate receptor 4 (Homo sapiens), P48058 [L505Y]. The assay is described as follows: Negative allosteric modulation of human GluA4 L505Y mutant expressed in Xenopus laevis oocytes assessed as inhibition of glutamate-induced current response at 30 uM at -40 mV holding potential by two-electrode voltage clamp method relative to glutamate alone. Format: cell-based. Summed up: (§1)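 Oocyte two-electrode voltage clamp at -40 mV holding. Test compound co-applied with agonist; response given as percent of the mean of control and recovery currents to agonist alone. Agonists: 100 µM glutamate (AMPA, kainate), 100 µM GABA (GABA receptors), 100 µM glycine (glycine receptor), 100 µM serotonin (5-HT3A), 9 µM ATP (P2X), 1 µM acetylcholine (nicotinic).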
(Two-electrode voltage clamp is typically applied to oocytes expressing channels or transporters.)

The subject of assay [2] is Glutamate receptor 3 (Homo sapiens), P42263 [L513Y]. The assay is described as follows: Negative allosteric modulation of human GluA3 L513Y mutant expressed in Xenopus laevis oocytes assessed as inhibition of glutamate-induced current response at 30 uM at -40 mV holding potential by two-electrode voltage clamp method relative to glutamate alone. Format: cell-based. Summed up:
as §1

The target of assay [3] is P2X receptor (Homo sapiens) (UniProt P51575+Q99571+Q9UBL9+O15547+P56373+Q99572+Q93086). The assay is described as follows: Negative allosteric modulation of human P2X expressed in Xenopus laevis oocytes assessed as inhibition of ATP-induced current response at 30 uM at -40 mV holding potential by two-electrode voltage clamp method relative to ATP alone. The format is cell-based. Summed up:
as §1

Assay [4] has as its target Glutamate NMDA receptor; Grin1/Grin2c (Rattus norvegicus) (UniProt P35439+Q00961). In words: Potency index, ratio of NP11999 IC50 to test compound IC50 for negative allosteric modulation of recombinant rat GluN1/GluN2C expressed in Xenopus laevis oocytes assessed as inhibition of glutamate/glycine-induced current response. Format: cell-based.
In assay [5] the target is T1, Ionotropic glutamate receptor NMDA 1/2D (Rattus norvegicus) (UniProt P35439+Q62645). The assay is described as follows: Negative allosteric modulation of recombinant rat GluN1/GluN2D expressed in Xenopus laevis oocytes assessed as inhibition of glutamate/glycine-induced current response at saturated concentration at -40 mV holding potential by two-electrode voltage clamp method relative to glutamate/glycine. Format: cell-based. The procedure, abridged:
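Hill fit of the composite concentration-response curve in oocytes, with agonist 100 µM glutamate plus 30 µM glycine. Residual response in saturating compound is either fixed at 0 or fitted. 8-16 oocytes from 2-3 frogs.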

Assay [6] addresses T1, Ionotropic glutamate receptor NMDA 1/2D (Rattus norvegicus). In words: Negative allosteric modulation of recombinant rat GluN1/GluN2D expressed in Xenopus laevis oocytes assessed as inhibition of glutamate/glycine-induced current response at 30 uM at -40 mV holding potential by two-electrode voltage clamp method relative to glutamate/glycine. The settings on record: values are per cent of control. The format is cell-based. The procedure, abridged: (§2)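 Oocytes recorded while the drug is co-applied with a maximally effective 100 µM glutamate plus 30 µM glycine. Response is expressed as percent of the glutamate/glycine control. IC50 comes from a Hill fit to the average composite concentration-response curve. 8-16 oocytes from 2-3 frogs per compound and receptor.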

The target in assay [7] is Glutamate NMDA receptor; Grin1/Grin2a (Rattus norvegicus) (UniProt P35439+Q00959). In words: Negative allosteric modulation of recombinant rat GluN1/GluN2A expressed in Xenopus laevis oocytes assessed as residual glutamate/glycine-induced current response at 30 uM at -40 mV holding potential by two-electrode voltage clamp method relative to glutamate/glycine.
The target in assay [8] is Glutamate NMDA receptor; Grin1/Grin2b (Rattus norvegicus, UniProt P35439+Q00960). The assay is described as follows: Negative allosteric modulation of recombinant rat GluN1/GluN2B expressed in Xenopus laevis oocytes assessed as inhibition of glutamate/glycine-induced current response at -40 mV holding potential by two-electrode voltage clamp method. The format is cell-based. The procedure, abridged:
as §2

For the next assay, the species on record is Rattus norvegicus. The assay is described as follows: Negative allosteric modulation of rat GABAA alpha1beta2gamma2S expressed in Xenopus laevis oocytes assessed as inhibition of GABA-induced current response at 30 uM at -40 mV holding potential by two-electrode voltage clamp method relative to GABA alone. Format: cell-based. The procedure, abridged:
as §1

Chain of Glutamate NMDA receptor; Grin1/Grin2b (Q00960 whole entry, other chains not shown): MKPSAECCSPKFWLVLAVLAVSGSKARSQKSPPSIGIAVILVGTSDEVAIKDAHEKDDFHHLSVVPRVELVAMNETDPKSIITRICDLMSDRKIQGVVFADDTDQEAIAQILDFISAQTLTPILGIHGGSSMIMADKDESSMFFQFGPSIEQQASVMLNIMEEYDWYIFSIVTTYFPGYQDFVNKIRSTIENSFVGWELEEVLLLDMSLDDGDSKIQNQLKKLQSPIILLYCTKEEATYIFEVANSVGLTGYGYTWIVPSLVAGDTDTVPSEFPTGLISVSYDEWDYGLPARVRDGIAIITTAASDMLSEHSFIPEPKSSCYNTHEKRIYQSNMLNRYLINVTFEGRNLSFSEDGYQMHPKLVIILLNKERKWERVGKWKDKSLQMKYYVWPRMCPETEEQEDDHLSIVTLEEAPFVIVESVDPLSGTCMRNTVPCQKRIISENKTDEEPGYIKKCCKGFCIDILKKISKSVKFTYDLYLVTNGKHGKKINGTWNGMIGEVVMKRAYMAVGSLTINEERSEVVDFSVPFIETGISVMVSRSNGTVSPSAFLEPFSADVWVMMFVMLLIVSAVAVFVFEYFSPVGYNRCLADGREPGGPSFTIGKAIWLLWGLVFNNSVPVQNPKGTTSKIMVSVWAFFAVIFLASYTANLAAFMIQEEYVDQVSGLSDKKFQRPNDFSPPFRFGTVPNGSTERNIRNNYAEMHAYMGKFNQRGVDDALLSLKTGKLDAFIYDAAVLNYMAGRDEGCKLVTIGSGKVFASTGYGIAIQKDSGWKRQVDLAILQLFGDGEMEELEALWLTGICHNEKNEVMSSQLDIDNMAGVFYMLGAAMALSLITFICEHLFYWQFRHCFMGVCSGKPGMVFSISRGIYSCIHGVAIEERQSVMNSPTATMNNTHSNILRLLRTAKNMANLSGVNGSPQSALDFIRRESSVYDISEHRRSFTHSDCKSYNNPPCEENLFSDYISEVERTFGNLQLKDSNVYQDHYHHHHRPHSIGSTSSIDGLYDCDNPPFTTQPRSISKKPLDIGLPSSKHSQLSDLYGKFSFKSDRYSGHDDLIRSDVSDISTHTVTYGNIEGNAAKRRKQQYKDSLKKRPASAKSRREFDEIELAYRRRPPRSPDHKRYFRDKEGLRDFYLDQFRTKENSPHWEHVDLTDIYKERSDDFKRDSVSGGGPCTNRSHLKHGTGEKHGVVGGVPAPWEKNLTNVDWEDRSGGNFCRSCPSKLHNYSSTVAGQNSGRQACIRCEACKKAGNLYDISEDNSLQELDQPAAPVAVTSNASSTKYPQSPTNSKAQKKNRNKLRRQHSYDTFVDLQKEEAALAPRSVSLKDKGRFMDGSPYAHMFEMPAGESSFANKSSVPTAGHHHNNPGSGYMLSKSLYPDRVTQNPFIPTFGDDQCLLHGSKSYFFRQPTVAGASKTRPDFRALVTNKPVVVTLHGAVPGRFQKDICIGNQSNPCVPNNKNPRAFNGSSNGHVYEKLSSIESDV
Chain of Glutamate receptor 3 (Homo sapiens), P42263 [L513Y] (P42263 whole entry L513Y): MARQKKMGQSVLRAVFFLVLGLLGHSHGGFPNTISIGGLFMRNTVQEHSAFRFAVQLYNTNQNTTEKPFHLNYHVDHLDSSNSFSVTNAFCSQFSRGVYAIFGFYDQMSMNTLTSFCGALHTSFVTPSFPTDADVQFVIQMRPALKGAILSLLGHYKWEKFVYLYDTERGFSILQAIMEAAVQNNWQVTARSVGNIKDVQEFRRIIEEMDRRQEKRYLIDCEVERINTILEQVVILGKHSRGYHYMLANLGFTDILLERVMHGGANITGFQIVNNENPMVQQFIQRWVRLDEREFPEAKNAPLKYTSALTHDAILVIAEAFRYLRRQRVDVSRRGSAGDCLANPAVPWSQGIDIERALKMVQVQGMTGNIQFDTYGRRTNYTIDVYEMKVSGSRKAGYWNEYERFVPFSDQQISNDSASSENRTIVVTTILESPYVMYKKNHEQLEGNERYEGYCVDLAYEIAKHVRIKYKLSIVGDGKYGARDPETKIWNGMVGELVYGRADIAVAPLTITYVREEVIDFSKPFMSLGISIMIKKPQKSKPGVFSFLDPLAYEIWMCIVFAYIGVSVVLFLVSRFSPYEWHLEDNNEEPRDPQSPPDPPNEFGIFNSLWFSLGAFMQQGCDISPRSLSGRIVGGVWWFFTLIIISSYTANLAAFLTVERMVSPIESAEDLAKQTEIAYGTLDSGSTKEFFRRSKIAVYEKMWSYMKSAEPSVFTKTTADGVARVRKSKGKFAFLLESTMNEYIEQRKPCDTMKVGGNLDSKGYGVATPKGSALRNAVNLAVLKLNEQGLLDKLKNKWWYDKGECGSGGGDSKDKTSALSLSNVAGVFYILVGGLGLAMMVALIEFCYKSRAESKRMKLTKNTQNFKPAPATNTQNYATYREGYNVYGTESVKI
Chain of Glutamate receptor 4 (Homo sapiens), P48058 [L505Y] (P48058 whole entry L505Y): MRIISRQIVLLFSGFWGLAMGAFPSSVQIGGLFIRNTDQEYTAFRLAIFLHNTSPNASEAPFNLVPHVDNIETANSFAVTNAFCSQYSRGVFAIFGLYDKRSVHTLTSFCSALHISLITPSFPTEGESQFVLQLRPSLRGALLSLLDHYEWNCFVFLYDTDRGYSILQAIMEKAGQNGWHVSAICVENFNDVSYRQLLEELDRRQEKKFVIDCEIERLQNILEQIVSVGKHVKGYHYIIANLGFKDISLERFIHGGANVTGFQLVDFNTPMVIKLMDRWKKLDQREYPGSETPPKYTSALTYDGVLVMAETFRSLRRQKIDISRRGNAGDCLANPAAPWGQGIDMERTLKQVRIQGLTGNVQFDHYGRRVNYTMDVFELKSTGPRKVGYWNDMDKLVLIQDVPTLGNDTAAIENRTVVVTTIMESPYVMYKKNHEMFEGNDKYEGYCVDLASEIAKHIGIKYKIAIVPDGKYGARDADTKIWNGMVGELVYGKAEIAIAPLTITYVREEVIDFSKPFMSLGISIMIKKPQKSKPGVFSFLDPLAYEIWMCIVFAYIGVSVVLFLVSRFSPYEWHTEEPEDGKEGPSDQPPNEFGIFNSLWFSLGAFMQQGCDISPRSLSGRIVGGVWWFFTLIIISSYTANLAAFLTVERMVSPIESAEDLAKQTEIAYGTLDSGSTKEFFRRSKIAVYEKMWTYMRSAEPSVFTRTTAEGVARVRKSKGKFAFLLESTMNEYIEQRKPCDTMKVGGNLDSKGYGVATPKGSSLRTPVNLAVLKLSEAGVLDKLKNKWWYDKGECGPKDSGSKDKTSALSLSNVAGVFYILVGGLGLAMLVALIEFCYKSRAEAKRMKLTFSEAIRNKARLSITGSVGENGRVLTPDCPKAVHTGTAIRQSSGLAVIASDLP

In the case of `CCN(CC)C(=O)Oc1ccc(C(=O)Nc2cccc(CCNS(=O)(=O)c3ccccc3)c2)cc1`, the inhibition is 86% in assay [1]; 86% in assay [2]; 80% in [3]; 0% in assay [5]; 90% in the assay listed under Rattus norvegicus. Moreover, the Ratio IC50 in [4] is below 6. For the same compound, the residual activity was 8.9 to 9% in assay [6] and 85% in [7]. In addition, the IC50 in assay [8] turned out to be 7.6 µM.
